Activity calls are given as the source filed them. The rule behind the calls is not given here.
Tests used:
[1] = system: Sporosarcina pasteurii; experiment: Competitive inhibition of Sporosarcina pasteurii CCM 2056 urease using urea as substrate assessed as ammonia levels after 120 mins by Lineweaver-Burk plot analysis
How it was run: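 Purified native S. pasteurii urease (113.5 pM final) preincubated with rising inhibitor levels in 3 mM phosphate buffer pH 7.5, 37°C, until equilibrium; urea 1–60 mM then added. Initial rates measured by phenol-hypochlorite ammonia read-out; mode and constants from Lineweaver-Burk plots using at least 5 inhibitor concentrations.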

[2] = system: Sporosarcina pasteurii; experiment: Reversible inhibition of Sporosarcina pasteurii CCM 2056 urease using urea as substrate assessed as ammonia levels after 120 mins by fast dilution assay
[3] = Steady state inhibition of Sporosarcina pasteurii CCM 2056 urease using urea as substrate assessed as inhibition constant for final enzyme conformation-inhibitor complex by measuring ammonia levels after 120 mins by phenol-hypochlorite method
How it was run: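 S. pasteurii urease (113.5 pM final) added to stirred mixtures with 25 mM urea and varied inhibitor (water or DMF), 3 mM phosphate pH 7.5, 37°C. Ammonia sampled over 120 min by phenol-hypochlorite. Progress curves fitted to integrated slow-binding equation. Ki and Ki* derived using Km and Vmax of uninhibited enzyme.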

[4] = biological target: T1, Urease subunit alpha/Urease subunit beta (Helicobacter pylori (strain ATCC 700392 / 26695) (Campylobacterpylori), UniProt P69996); experiment: (§1) Inhibition of recombinant Helicobacter pylori urease expressed in Escherichia coli rosetta DE3 using urea as substrate assessed as transformed cell urea splitting activity after 2 hrs by Berthelot assay
T1 sequence (P69996 whole entry): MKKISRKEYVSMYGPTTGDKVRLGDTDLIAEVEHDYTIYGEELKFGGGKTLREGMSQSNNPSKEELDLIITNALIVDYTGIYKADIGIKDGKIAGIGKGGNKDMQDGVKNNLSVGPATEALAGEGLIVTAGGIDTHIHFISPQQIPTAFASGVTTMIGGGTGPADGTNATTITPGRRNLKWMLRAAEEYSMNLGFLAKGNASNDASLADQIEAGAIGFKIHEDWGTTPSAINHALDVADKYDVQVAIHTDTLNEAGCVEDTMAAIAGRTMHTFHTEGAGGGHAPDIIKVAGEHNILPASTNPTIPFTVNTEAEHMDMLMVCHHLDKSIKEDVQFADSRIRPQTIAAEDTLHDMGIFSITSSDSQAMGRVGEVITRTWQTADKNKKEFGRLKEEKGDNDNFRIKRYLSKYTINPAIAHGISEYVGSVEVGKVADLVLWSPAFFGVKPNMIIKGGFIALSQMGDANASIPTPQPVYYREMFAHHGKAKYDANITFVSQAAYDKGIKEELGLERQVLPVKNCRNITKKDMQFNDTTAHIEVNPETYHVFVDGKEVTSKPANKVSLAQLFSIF
T1 sequence (P14916 whole entry, further chain): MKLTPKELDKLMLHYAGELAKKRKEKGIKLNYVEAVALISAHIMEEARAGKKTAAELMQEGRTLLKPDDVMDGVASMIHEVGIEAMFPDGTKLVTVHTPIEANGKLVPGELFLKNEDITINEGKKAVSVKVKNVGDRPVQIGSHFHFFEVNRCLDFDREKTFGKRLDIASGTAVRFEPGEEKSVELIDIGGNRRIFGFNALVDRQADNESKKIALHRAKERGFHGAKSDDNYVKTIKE
How it was run: (§2)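 E. coli Rosetta pGEM::ureOP cells grown in LB with ampicillin at 37°C, induced with 0.75 mM IPTG and 0.75 mM Ni²⁺ for 24 h at 22°C, then washed thrice in PBS. Cells (1×10⁹ cfu/mL final) start the reaction in 10 mM PBS with 5 mM urea and inhibitor. Timed aliquots read by Berthelot; triplicate.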

[5] = biological target: T1, Urease subunit alpha/Urease subunit beta; experiment: Inhibition of recombinant Helicobacter pylori urease expressed in Escherichia coli rosetta DE3 using urea as substrate assessed as transformed cell urea splitting activity preincubated for 2 hrs followed by substrate addition measured after 2 hrs by Berthelot assay
How it was run: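 Induced, PBS-washed E. coli Rosetta pGEM::ureOP cells (1×10⁹ cfu/mL) held 2 h with inhibitor in 10 mM PBS. Urea then added to 5 mM. Ammonia in timed aliquots measured by Berthelot assay against an inhibitor-free reference. DMF effect checked. Three repeats.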

[6] = biological target: T2, Urease subunit alpha/Urease subunit beta (Helicobacter pylori (strain ATCC 700392 / 26695) (Campylobacterpylori), UniProt P69996+P14916); experiment: (§3) Inhibition of urease in Helicobacter pylori J99 in Brucella broth using urea as substrate after 2 hrs by Berthelot assay; assay type: protein-complex assay
T2 sequence (P69996 whole entry): as the sequence (P69996 whole entry) above
T2 sequence (P14916 whole entry): as the sequence (P14916 whole entry, further chain) above
How it was run: (§4)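 H. pylori J99 passaged on blood Columbia agar, microaerophilic, 37°C. Then grown 48 h in Brucella broth with 5% FBS and 1% IsoVitalex, spun once and resuspended in 10 mM PBS pH 7.2 without washing. About 1×10⁷ cfu/mL added to PBS with 5 mM urea and inhibitor. Berthelot ammonia read-out, triplicate.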

[7] = biological target: T1, Urease subunit alpha/Urease subunit beta; experiment: Inhibition of urease in Helicobacter pylori J99 in Brucella broth using urea as substrate preincubated for 2 hrs followed by substrate addition measured after 2 hrs by Berthelot assay; assay type: protein-complex assay
How it was run: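 Unwashed H. pylori J99 cells from 48 h Brucella broth culture (5% FBS, 1% IsoVitalex), resuspended in 10 mM PBS pH 7.2, about 1×10⁷ cfu/mL. Cells preincubated 2 h with inhibitor before 5 mM urea was added. Timed aliquots assayed by Berthelot method; three repeats.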

[8] = biological target: T2, Urease subunit alpha/Urease subunit beta; experiment: as §1; how it was run: as §2
[9] = biological target: Urease subunit alpha/Urease subunit beta (Helicobacter pylori (strain ATCC 700392 / 26695) (Campylobacterpylori)) (UniProt P69996+P14916); experiment: Competitive reversible inhibition of recombinant Helicobacter pylori urease […] in transformed Escherichia coli rosetta DE3 after 120 mins by Lineweaver-Burk plot analysis; assay type: protein-complex assay
Urease subunit alpha/Urease subunit beta (Helicobacter pylori (strain ATCC 700392 / 26695) (Campylobacterpylori)), sequence (P14916 whole entry, looked up): as the sequence (P14916 whole entry, further chain) above
Urease subunit alpha/Urease subunit beta (Helicobacter pylori (strain ATCC 700392 / 26695) (Campylobacterpylori)), sequence (P69996 whole entry, looked up): as the sequence (P69996 whole entry) above
How it was run: (§5)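 Homogeneous recombinant H. pylori urease purified from E. coli Rosetta (DE3) pGEM::ureOP (488 pM final) added to mixtures with rising inhibitor levels and 0.1–2.5 mM urea, 3 mM phosphate pH 7.5, 37°C. Ammonia measured by Berthelot reaction. Ki from Lineweaver-Burk plots, at least 5 inhibitor concentrations, in triplicate.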

[10] = biological target: T1, Urease subunit alpha/Urease subunit beta; experiment: Inhibition of recombinant Helicobacter pylori urease expressed in Escherichia coli rosetta DE3 after 120 mins by Berthelot colorimetric analysis; how it was run: as §5
[11] = biological target: T1, Urease subunit alpha/Urease subunit beta; experiment: as §3; assay type: protein-complex assay; how it was run: as §4

Row | Structure (SMILES) | competitive inhibition (qualitative call) [1] | reversible inhibition (qualitative) [2] | Ki [3] [µM] | IC50 [4] [µM] | IC50 [5] [µM] | IC50 [6] | IC50 [7] [µM] | IC50 [8] | inhibition mode (competitive reversible) [9] | Ki [10] [µM] | IC50 [11] [µM]
1 | O=c1[nH][se]c2ccccc12 | Active | Active | 0.0247 | 48.6 | 1.28 | Not Active | 6.92 |  |  |  | 
2 | O=C(O)CNC(=O)c1ccccc1[Se][Se]c1ccccc1C(=O)NCC(=O)O | Active | Active | 10.3 | 163 | 121 | Not Active | 358 |  |  |  | 
3 | O=C(O)CCCNC(=O)c1ccccc1[Se][Se]c1ccccc1C(=O)NCCCC(=O)O | Active | Active | 15.1 |  | 35.4 | Not Active | 421 | Not Active |  |  | 
4 | COC(=O)CCCNC(=O)c1ccccc1[Se][Se]c1ccccc1C(=O)NCCCC(=O)OC | Active | Active | 0.00348 |  | 20.1 | Not Active | 11.8 | Not Active | Active | 0.184 | 
5 | CC(=O)NO [ACETOHYDROXAMIC ACID] | Active | Active | 3.3 | 154 | 96 | Not Active | 156 |  |  | 96 | 
6 | COC(=O)[C@H](CC(C)C)n1[se]c2ccccc2c1=O | Active | Active | 0.0763 | 127 | 35.2 | Not Active | 3.3 |  |  |  | 
7 | CC(C)[C@@H](C(=O)O)n1[se]c2ccccc2c1=O | Active | Active | 1.01 | 186 | 38.4 |  | 25.4 |  |  |  | 390
8 | O=C(O)C[C@@H](C(=O)O)n1[se]c2ccccc2c1=O | Active | Active | 2.41 | 388 | 319 | Not Active | 50.8 |  |  |  | 
9 | O=C(O)CCCn1[se]c2ccccc2c1=O | Active | Active | 0.806 | 103 | 37 | Not Active | 98 |  |  |  | 
10 | C[C@H](c1ccccc1)n1[se]c2ccccc2c1=O | Active | Active | 0.139 |  | 25.3 | Not Active | 5.04 | Not Active |  |  | 
11 | O=c1c2ccccc2[se]n1[C@H](CO)c1ccccc1 | Active | Active | 0.0121 | 79 | 22.7 | Not Active | 5.03 |  |  |  | 
12 | COC(=O)CNC(=O)c1ccccc1[Se][Se]c1ccccc1C(=O)NCC(=O)OC | Active | Active | 0.00667 |  | 85 | Not Active | 83.5 | Not Active | Active | 0.915 | 
13 | CCC(C)[C@@H](C(=O)OC)n1[se]c2ccccc2c1=O (stereo partly drawn) | Active | Active | 0.164 | 96 | 25.8 | Not Active | 4.07 |  |  |  | 
14 | C[C@@H](C(=O)O)n1[se]c2ccccc2c1=O | Active | Active | 0.883 |  | 196 | Not Active | 611 | Not Active |  |  | 
15 | CC(C)C[C@@H](C(=O)O)n1[se]c2ccccc2c1=O | Active | Active | 0.936 | 301 | 95 | Not Active | 69.5 |  |  |  | 
16 | COC(=O)Cn1[se]c2ccccc2c1=O | Active | Active | 0.084 | 108 | 9.2 |  | 2.12 |  |  |  | 3.47
17 | C[C@H](NC(=O)c1ccccc1[Se][Se]c1ccccc1C(=O)N[C@@H](C)C(=O)O)C(=O)O | Active | Active | 14.9 | 85 | 25.9 | Not Active | 183 |  |  |  | 
18 | COC(=O)[C@H](C)n1[se]c2ccccc2c1=O | Active | Active | 0.0326 | 75 | 19 |  | 3.91 |  |  |  | 75.1
19 | COC(=O)[C@@H](CC(C)C)n1[se]c2ccccc2c1=O | Active | Active | 0.0261 | 121 | 40.9 |  | 3.14 |  |  |  | 75.7

Source: ChEMBL document CHEMBL4431351, “1,2-Benzisoselenazol-3(2H)-one Derivatives As a New Class of Bacterial Urease Inhibitors” (J Med Chem, 2016)
